Data published in ChEMBL document CHEMBL5120825, “The azulene scaffold from a medicinal chemist's perspective: Physicochemical and in vitro parameters relevant for drug discovery” (Eur J Med Chem, 2022).
Converted amounts (≈) assume the structure as drawn.

Key:
[1] = Lipophilicity, logP of the compound; format: physicochemical; settings: octanol/water
[2] = Aqueous solubility of the compound at pH 2.2 incubated for 24 hrs under shaking condition by LC-UV analysis; format: physicochemical; settings: aqueous medium
Method in brief: (§1)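 The highest concentration tested was 250 μM, so results are capped at that level. Values are reported in µg/ml.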

[3] = Aqueous solubility of the compound at pH 4.5 incubated for 24 hrs under shaking condition by LC-UV analysis; format: physicochemical; settings: aqueous medium; method in brief: as §1
[4] = Aqueous solubility of the compound at pH 6.8 incubated for 24 hrs under shaking condition by LC-UV analysis; format: physicochemical; settings: aqueous medium; method in brief: as §1
[5] = Metabolic stability in human liver microsomes assessed as hepatic blood flow at 1 uM preincubated with compound followed by NADPH addition by LC-MS/MS analysis; format: ADME, Microsome; settings: read-out: QH
[6] = Octanol-water partition coefficient, logD of the compound at pH 2 by HPLC analysis; format: physicochemical
[7] = Octanol-water partition coefficient, logD of the compound at pH 11 by HPLC analysis; format: physicochemical
[8] = Permeability of the compound at pH 7.4 by PAMPA assay; format: ADME; settings: read-out: permeability

| SMILES | logP ([1]; read-out: logP) | solubility thermodynamic at 24 h [2] | solubility thermodynamic at 24 h [3] | solubility thermodynamic at 24 h [4] | hepatic extraction ratio at 1 µM [5] | logD ([6]; read-out: logD) | logD ([7]; read-out: logD) | logP [1] | Papp [8] | logD [6] | logD [7] |
| --- | --- | --- | --- | --- | --- | --- | --- | --- | --- | --- | --- |
| O=C(Nc1ccc2ccccc2c1)c1cccnc1 | 2.4 | > 50 µg/mL | 6 µg/mL (≈ 24.2 µM) | 4 µg/mL (≈ 16.1 µM) | 0.67 | 1.4 | 2.4 |  |  |  |  |
| NC(=O)C1CCN(C(=O)c2cccc3ccccc23)CC1 |  | > 70 µg/mL | > 71 µg/mL | > 71 µg/mL | < 0.23 |  | 0.8 | 0.8 | 0.2 ×10⁻⁶ cm/s | 1.3 |  |
| COC(=O)c1ccc2[nH]cc(C(=O)c3ccccc3)c2c1 |  | < 1 µg/mL | < 1 µg/mL | < 1 µg/mL |  |  | 2.5 | 2.5 | 2.8 ×10⁻⁶ cm/s | 2.9 |  |
| COC(=O)c1ccc2c(C(=O)c3ccccc3)cc(C(=O)c3ccccc3)c-2cc1 | 5.5 | < 1 µg/mL | < 1 µg/mL | < 1 µg/mL |  | 5.6 | 5.5 |  | 0.3 ×10⁻⁶ cm/s |  |  |
| COC(=O)c1ccc2ccc(C(=O)c3ccccc3)c-2cc1 | 4.7 | < 1 µg/mL | < 1 µg/mL | < 1 µg/mL |  | 4.8 | 4.7 |  | 0.1 ×10⁻⁶ cm/s |  |  |
| Cn1c(NC(=O)Cn2ccccc2=O)cc2ccccc21 |  |  |  | 3 µg/mL (≈ 10.7 µM) | < 0.23 |  |  | 1.1 | 3.3 ×10⁻⁶ cm/s | 1.5 | 1.5 |
| O=C(Cn1ccccc1=O)Nc1cc2ccccc2[nH]1 |  | > 60 µg/mL | > 67 µg/mL | > 67 µg/mL | < 0.23 |  |  | 0.4 | 0.1 ×10⁻⁶ cm/s | 1 | 1 |
| c1ccc2cc(CN3CCCCC3)ccc2c1 | > 5.5 | 34 µg/mL (≈ 151 µM) | 30 µg/mL (≈ 133 µM) | 27 µg/mL (≈ 120 µM) | 0.72 | 0.9 | > 5.5 |  | 4.6 ×10⁻⁶ cm/s |  |  |
| COC(=O)c1ccc2c(C(=O)N(C)C)cn(C)c2c1 |  | 50 µg/mL (≈ 192 µM) | > 52 µg/mL | 49 µg/mL (≈ 188 µM) | 0.82 |  |  | 1.4 | 4.2 ×10⁻⁶ cm/s | 1.9 | 1.9 |
| COC(=O)c1ccc2c(C(=O)Nc3ccccc3)cn(C)c2c1 |  | < 1 µg/mL | < 1 µg/mL | < 1 µg/mL |  |  |  | 2.9 | 2.2 ×10⁻⁶ cm/s | 3.4 | 3.4 |
| COC(=O)c1ccc2c(c1)c(C(=O)c1ccccc1)cn2C(=O)c1ccccc1 | 5.2 | < 1 µg/mL | < 1 µg/mL | < 1 µg/mL |  | 5.2 | 5.2 |  | 1.3 ×10⁻⁶ cm/s |  |  |
| COC(=O)c1ccc2ccc(C(=O)Nc3ccccc3)c-2cc1 | 3.8 | < 1 µg/mL | < 1 µg/mL | < 1 µg/mL |  | 4 | 4 |  | 0.4 ×10⁻⁶ cm/s |  |  |
| CN(C)C(=O)Cc1ccc2ccn(C)c2c1 | 1.7 | > 54 µg/mL | > 53 µg/mL | > 53 µg/mL | < 0.23 | 1.9 | 1.7 |  | 7.6 ×10⁻⁶ cm/s |  |  |
| COC(=O)c1ccc2ccn(C(=O)c3ccccc3)c2c1 | 4.3 | < 1 µg/mL | < 1 µg/mL | < 1 µg/mL |  | 4.4 | 4.3 |  | 0.5 ×10⁻⁶ cm/s |  |  |
| O=C(Nc1cc2cccccc-2c1)c1cccnc1 | 2.4 | 43 µg/mL (≈ 173 µM) | 3 µg/mL (≈ 12.1 µM) | 2 µg/mL (≈ 8.06 µM) | 0.71 | 1.3 | 1.3 |  | 4.8 ×10⁻⁶ cm/s |  |  |
| NC(=O)C1CCN(C(=O)c2c[nH]c3ccccc23)CC1 |  |  |  |  | < 0.23 |  | -0.2 | -0.2 | < 0.01 ×10⁻⁶ cm/s | 0.3 |  |
| CN1CCN(C(=O)c2ccc3[nH]cc(C(=O)c4ccccc4)c3c2)CC1 | 1.3 | > 74 µg/mL |  | 69 µg/mL (≈ 199 µM) | < 0.23 | 0.5 | 1.3 |  | 0.2 ×10⁻⁶ cm/s |  |  |
| O=C(NCCO)c1ccc2[nH]cc(C(=O)c3ccccc3)c2c1 |  | 39 µg/mL (≈ 126 µM) | 18 µg/mL (≈ 58.4 µM) | 15 µg/mL (≈ 48.6 µM) | 0.53 |  |  | 0.6 | 0.01 ×10⁻⁶ cm/s | 1.3 | 1.3 |
| COC(=O)c1ccc2c(C(=O)c3ccccc3)c[nH]c2c1 |  | < 1 µg/mL | < 1 µg/mL | < 1 µg/mL |  |  | 2.7 | 2.7 | 1.5 ×10⁻⁶ cm/s | 3.1 |  |
| O=C(NCCc1c[nH]c2ccccc12)c1ccc2[nH]cc(C(=O)c3ccccc3)c2c1 |  | < 1 µg/mL | < 1 µg/mL | 1 µg/mL (≈ 2.45 µM) | 0.84 |  | 2.8 | 2.8 | < 0.01 ×10⁻⁶ cm/s | 3.3 |  |
| CN(C)C(=O)Cc1ccc2cc[nH]c2c1 |  | > 51 µg/mL | > 51 µg/mL | > 51 µg/mL | < 0.23 |  | 1 | 1 | 1.3 ×10⁻⁶ cm/s | 1.4 |  |
| COC(=O)c1ccc2c(ccn2C(=O)c2ccccc2)c1 | 4.4 | < 1 µg/mL | < 1 µg/mL | < 1 µg/mL |  | 4.5 | 4.4 |  | 0.5 ×10⁻⁶ cm/s |  |  |
| COC(=O)c1ccc2c(C(=O)c3ccccc3)cn(C(=O)c3ccccc3)c2c1 | 5.2 | < 1 µg/mL | < 1 µg/mL | < 1 µg/mL |  | 5.2 | 5.2 |  | 2.1 ×10⁻⁶ cm/s |  |  |
| CN(C)C(=O)Cc1ccc2ccccc2c1 |  | 41 µg/mL (≈ 192 µM) | 39 µg/mL (≈ 183 µM) | 40 µg/mL (≈ 188 µM) | 0.4 |  | 2.4 | 2.4 | 4.7 ×10⁻⁶ cm/s | 2.7 |  |
| Cn1cc(C(=O)N2CCC(C(N)=O)CC2)c2ccccc21 |  | > 71 µg/mL | 44 µg/mL (≈ 154 µM) | > 64 µg/mL | < 0.23 |  | 0.4 | 0.4 | 0.2 ×10⁻⁶ cm/s | 1.1 |  |
| Cn1c(NC(=O)c2cccnc2)cc2ccccc21 | 1.3 | > 59 µg/mL |  |  | 0.23 | -0.1 | -0.1 |  | 4.9 ×10⁻⁶ cm/s |  |  |
